Measurements from ChEMBL document CHEMBL1123454, “New alpha-methylene gamma-lactone derivatives of substituted nucleic acid bases as potential anticancer agents” (1986).
≈ marks a conversion by molar mass, not a printed value.

Tests used:
Mus musculus [1] = assay: Average survival days was measured by administrating the compound to Ehrlich ascites carcinoma (EAC) in swiss mice at 25 mg/kg dose; assay type: functional
How it was run: (§1)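 Swiss male mice (18–20 g) inoculated ip on day 0 with 1×10^6 EAC cells diluted in normal saline. Daily ip treatment began 24 h later for 7 days, compound homogenized in saline with 2% Tween-80, dose volume ≤0.01 mL/g; vehicle controls. Six mice per dose, one control group per six groups. Deaths counted daily; median survival times, T/C.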

Mus musculus [2] = assay: Average survival days was measured by administrating the compound to Ehrlich ascites carcinoma(EAC) in swiss mice at 12 mg/kg dose; assay type: functional; how it was run: as §1
Mus musculus [3] = assay: Compound was tested in vivo for antitumor activity at 12 mg/kg dose; assay type: functional
How it was run: (§2)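 Swiss male mice (18–20 g) inoculated ip on day 0 with 1×10^6 Ehrlich ascites carcinoma cells in 0.2 mL saline. Starting 24 h later, ip dosing once daily for 7 days; compound homogenized in saline with 2% Tween-80, at most 0.01 mL/g. Controls received vehicle alone. Six mice per dose, one control group per six groups. Deaths counted daily; median survival times expressed as T/C.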

[4] = In vitro concentration required to reduce the growth rate of KB cells in culture by 50%; assay type: functional; conditions: Homo sapiens, read-out: ED50 (the source's name)
How it was run: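 Cytotoxicity screened at the National Cancer Institute by its standard protocol against murine P-388 lymphocytic leukemia (PS) and human nasopharyngeal carcinoma KB cells in culture. ED50 (μg/mL) is the concentration that halves the growth rate relative to control cultures.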

Mus musculus [5] = assay: Compound was tested in vivo for antitumor activity at 25 mg/kg dose; assay type: functional; how it was run: as §2
PS = assay: In vitro concentration required to reduce the growth rate of PS cells in culture by 50%; conditions: Mus musculus, read-out: ED50 (the source's name)
Mus musculus [6] = assay: Average survival days was measured by administrating the compound to Ehrlich ascites carcinoma (EAC) in swiss mice at 12 mg/kg dose; assay type: functional; how it was run: as §1

`C=C1CC(CC)(CCn2cnc3c(Cl)ncnc32)OC1=O` (stereo not given) showed an Average survival days (Mus musculus [1]) of 25, an Average survival days (Mus musculus [2]) of 19.5 and a T/C (Mus musculus [3]) of 126. For the same compound, the EC50 [4] was 2.6 µg/mL (≈ 8.48 µM), the T/C (Mus musculus [5]) was 161 and the EC50 (PS) was 0.25 µg/mL (≈ 0.815 µM).

`C=C1CC(CC)(CCn2cnc3c(S)ncnc32)OC1=O` (stereo not given) gave an Average survival days (Mus musculus [1]) of 17.5, an Average survival days (Mus musculus [2]) of 18 and a T/C (Mus musculus [3]) of 116. It also gave a T/C (Mus musculus [5]) of 113.

`C=C1CC(C)(Cn2cnc3c(Cl)ncnc32)OC1=O` (stereo not given) gave an Average survival days (Mus musculus [1]) of 24, an Average survival days (Mus musculus [2]) of 20 and a T/C (Mus musculus [3]) of 133. For the same compound, the EC50 [4] was 1.5 µg/mL (≈ 5.38 µM), the T/C (Mus musculus [5]) was 160 and the EC50 (PS) was 0.17 µg/mL (≈ 0.61 µM).

In the case of `C=C1CC(CC)(CCn2ccc(=O)[nH]c2=O)OC1=O` (stereo not given), the Average survival days (Mus musculus [1]) is reported as 19.5, the T/C (Mus musculus [3]) is reported as 129 and the Average survival days (Mus musculus [6]) is reported as 20. It also gave an EC50 [4] of 2.8 µg/mL (≈ 10.6 µM), a T/C (Mus musculus [5]) of 126 and an EC50 (PS) of 0.35 µg/mL (≈ 1.32 µM).

`C=C1CC(CC)(CCn2cc(F)c(=O)n(CCC3(CC)CC(=C)C(=O)O3)c2=O)OC1=O` (stereo not given) gave an Average survival days (Mus musculus [1]) of 21, an Average survival days (Mus musculus [2]) of 23.5 and a T/C (Mus musculus [3]) of 138. It also gave a T/C (Mus musculus [5]) of 123.

`C=C1CC(CC)(CCn2cnc3c(O)ncnc32)OC1=O` (stereo not given) gave an Average survival days (Mus musculus [1]) of 17, an Average survival days (Mus musculus [2]) of 17.5 and a T/C (Mus musculus [3]) of 113. For the same compound, the T/C (Mus musculus [5]) was 109.

With `O=c1[nH]cc(F)c(=O)[nH]1` [FLUOROURACIL] the Average survival days (Mus musculus [1]) was 33 and the T/C (Mus musculus [5]) was 220.

`C=C1CC(C)(Cn2cnc3c(O)ncnc32)OC1=O` (stereo not given) showed an Average survival days (Mus musculus [1]) of 16.5, an Average survival days (Mus musculus [2]) of 16 and a T/C (Mus musculus [3]) of 107. For the same compound, the T/C (Mus musculus [5]) was 110.

With `C=C1CC(CC)(CCn2cc(F)c(=O)[nH]c2=O)OC1=O` (stereo not given) the Average survival days (Mus musculus [1]) was 19.5, the Average survival days (Mus musculus [2]) was 23 and the T/C (Mus musculus [3]) was 148. It also gave a T/C (Mus musculus [5]) of 126.

Work on `C=C1CC(C)(Cn2cnc3c(S)ncnc32)OC1=O` (stereo not given) yielded an Average survival days (Mus musculus [1]) of 18.5, an Average survival days (Mus musculus [2]) of 16 and a T/C (Mus musculus [3]) of 107. The EC50 [4] was > 10 µg/mL, the T/C (Mus musculus [5]) was 123 and the EC50 (PS) was > 10 µg/mL.

Compound `C=C1CC(CC)(CCn2cc(C)c(=O)[nH]c2=O)OC1=O` (stereo not given) has an Average survival days (Mus musculus [1]) of 25.5, an Average survival days (Mus musculus [2]) of 24.5 and a T/C (Mus musculus [3]) of 163. For the same compound, the T/C (Mus musculus [5]) was 170.
